The source made the active and inactive calls. No cut-off for these calls is given here.
Columns and labels:
[1] = (§1) Ratio of TD50/ED50; TI indicates Therapeutic index; details: read-out: TI
In short: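 Protective index calculated as TD50 (rotorod, ip) divided by MES ED50 (ip), both in mg/kg.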

[2] = (§2) Minimal motor impairment was measured in mouse by rotating rod test upon intraperitoneal administration; assay type: toxicity; details: in vivo, ip
In short: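 Mouse rotorod (rotating rod) test for minimal motor impairment after ip dosing, run alongside the MES and scMET screens. Reported as TD50 (mg/kg) ip with 95% confidence limits.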

Mus musculus [3] = assay: Anticonvulsant activity in mouse maximal electroshock seizure test following i.p. administration.; assay type: functional; details: ip
In short: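 Test agent given ip as a suspension at 30, 100 and 300 mg/kg to one to four mice, observed at 30 min and, in a separate test, at 4 h. Quantified values are ED50 (mg/kg) with 95% confidence limits.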

[4] = Minimal motor impairment was measured in rat by overt evidence of ataxia upon intraperitoneal administration; details: in vivo, ip
Rattus norvegicus [5] = assay: Compound was tested for anticonvulsant activity by maximal electroshock seizure(MES) test in rat upon intraperitoneal administration; assay type: functional; details: ip
[6] = as §1
Mus musculus [7] = assay: as §2; details: ip
Mus musculus [8] = assay: Ability to block seizures induced by bicuculline after intraperitoneal administration; NA indicates not active; assay type: functional, organism-based
Rattus norvegicus [9] = assay: Minimal motor impairment was measured in rat by rotating rod test upon intraperitoneal administration; details: ip
Mus musculus [10] = assay: Ability to block seizures induced by bicuculline after intraperitoneal administration.; assay type: functional; details: ip
[11] = Toxic dose was measured in rat by rotating rod test.; details: in vivo
[12] = Toxic dose was measured in mouse by rotating rod test; details: in vivo
[13] = Ratio of TD50/ED50.; assay type: ADME; details: read-out: TI
In short: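 Maximal electroshock seizure ED50 was determined with ip dosing and reported in mg/kg with 95% confidence limits. TD50 was determined ip by the rotating rod test for minimal motor impairment, and in some cases by overt ataxia. Protective index = TD50/ED50.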

Mus musculus [14] = assay: Effective dose was determined by Maximum Electroshock Seizure test after intraperitoneal dose in mouse; details: ip

Cn1cc(C(=O)c2ccc(Cl)cc2)cc1C(=O)CN1CCCCC1
selectivity ratio [1]: 2.36 | TD50 [2]: 141 mg/kg | ED50 (Mus musculus [3]): 59.7 mg/kg

Cc1c(C(=O)CN2CCOCC2)c(C)n(C)c1C(=O)c1ccc(Cl)cc1
selectivity ratio [1]: 2.66 | TD50 [2]: 233 mg/kg | ED50 (Mus musculus [3]): 87.6 mg/kg

CCN(CC)CC(=O)c1cc(C(=O)c2ccc(OC)cc2)n(C)c1.Cl
selectivity ratio [1]: 1.37 | TD50 [2]: 45.1 mg/kg | ED50 (Mus musculus [3]): 33 mg/kg

CCN(CC)CC(=O)c1c(C)c(C(=O)c2ccc(Cl)cc2Cl)n(C)c1C
selectivity ratio [1]: 3.38 | TD50 [4]: > 500 mg/kg | TD50 [2]: 50.6 mg/kg | ED50 (Mus musculus [3]): 14.9 mg/kg | ED50 (Rattus norvegicus [5]): 19.4 mg/kg

Cn1cc(C(=O)CN2CCCC2)cc1C(=O)c1cccc(Cl)c1.[O-][Cl+3]([O-])([O-])O
selectivity ratio [1]: 3.38 | TD50 [2]: 55.6 mg/kg | ED50 (Mus musculus [3]): 16.5 mg/kg

Cl.Cn1cc(C(=O)CN2CCOCC2)cc1C(=O)c1cccc(Cl)c1
selectivity ratio [1]: 2.96 | TD50 [4]: > 500 mg/kg | TD50 [2]: 110 mg/kg | ED50 (Mus musculus [3]): 37.4 mg/kg | ED50 (Rattus norvegicus [5]): 72 mg/kg

NC(=O)N1c2ccccc2C=Cc2ccccc21 [CARBAMAZEPINE]
selectivity ratio [6]: 4.93 | TD50 (Mus musculus [7]): 47.8 mg/kg | ED50 (Mus musculus [8]): inactive | ED50 (Mus musculus [3]): 9.9 mg/kg | ED50 (Rattus norvegicus [5]): 36 mg/kg

Cn1cc(C(=O)CN2CCCC2)cc1C(=O)c1ccc(Cl)cc1
selectivity ratio [1]: 4.89 | TD50 [4]: > 500 mg/kg | TD50 [2]: 240 mg/kg | ED50 (Mus musculus [3]): 49.1 mg/kg | ED50 (Rattus norvegicus [5]): 17.9 mg/kg

Cc1c(C(=O)CN2CCCC2)c(C)n(C)c1C(=O)c1ccc(Cl)cc1Cl.Cl
selectivity ratio [1]: 2.3 | TD50 [4]: > 200 mg/kg | TD50 [2]: 23.8 mg/kg | ED50 (Mus musculus [3]): 10.3 mg/kg | ED50 (Rattus norvegicus [5]): 19 mg/kg

O=C(CN1CCOCC1)c1c[nH]c(C(=O)c2ccc(Cl)cc2)c1
selectivity ratio [1]: 0.98 | TD50 [4]: 88 mg/kg | TD50 [2]: 84.1 mg/kg | ED50 (Mus musculus [3]): 86.2 mg/kg | ED50 (Rattus norvegicus [5]): 41 mg/kg

CCN(CC)CC(=O)c1cc(C(=O)c2ccc(Cl)cc2)n(C)c1.Cl
selectivity ratio [1]: 2.81 | TD50 [4]: > 500 mg/kg | TD50 [2]: 40.5 mg/kg | ED50 (Rattus norvegicus [5]): 19.3 mg/kg

CCN(CC)CC(=O)c1c(C)c(C(=O)c2ccc(Cl)cc2)n(C)c1C
selectivity ratio [1]: 3.65 | TD50 [4]: > 250 mg/kg | TD50 [2]: 37.7 mg/kg | ED50 (Mus musculus [3]): 10.3 mg/kg | ED50 (Rattus norvegicus [5]): 15.5 mg/kg

Cl.Cn1cc(C(=O)CNC23C[C@H]4C[C@@H](C2)C[C@@H](C3)C4)cc1C(=O)c1ccccc1Cl
selectivity ratio [1]: > 1.57 | TD50 [2]: > 250 mg/kg | ED50 (Mus musculus [3]): 159 mg/kg

CCCC(CCC)C(=O)O [VALPROIC ACID]
TD50 (Rattus norvegicus [9]): 859 mg/kg

Cc1c(C(=O)CN2CCCCC2)c(C)n(C)c1C(=O)c1ccc(Cl)cc1
selectivity ratio [1]: 4.73 | TD50 [4]: > 500 mg/kg | TD50 [2]: 113 mg/kg | ED50 (Mus musculus [3]): 23.9 mg/kg | ED50 (Mus musculus [10]): 25.2 mg/kg | ED50 (Rattus norvegicus [5]): 28.1 mg/kg

O=C1NC(=O)C(c2ccccc2)(c2ccccc2)N1 [PHENYTOIN]
TD50 [11]: > 500 mg/kg | TD50 [12]: 42.8 mg/kg | selectivity ratio [13]: 6.6 | ED50 (Mus musculus [14]): 6.48 mg/kg

Cc1c(C(=O)CN2CCCC2)c(C)n(C)c1C(=O)c1ccc(Cl)cc1
selectivity ratio [1]: 3.6 | TD50 [4]: 203 mg/kg | TD50 [2]: 54.8 mg/kg | ED50 (Mus musculus [3]): 15.2 mg/kg | ED50 (Rattus norvegicus [5]): 16.2 mg/kg

Cl.Cn1cc(C(=O)CN2CCCCCC2)cc1C(=O)c1ccc(Cl)cc1
selectivity ratio [1]: 1.67 | TD50 [4]: > 500 mg/kg | TD50 [2]: 46.1 mg/kg | ED50 (Mus musculus [3]): 27.5 mg/kg | ED50 (Rattus norvegicus [5]): 22 mg/kg

Cn1cc(C(=O)CN2CCCCC2)cc1C(=O)c1ccc(Cl)cc1
selectivity ratio [1]: 3.05 | TD50 [4]: 342 mg/kg | TD50 [2]: 74.2 mg/kg | ED50 (Mus musculus [3]): 24.4 mg/kg | ED50 (Rattus norvegicus [5]): 8.4 mg/kg
